The values that follow come from ChEMBL document CHEMBL4152391, “Bile Acid Oligomers and Their Combination with Antibiotics To Combat Bacterial Infections” (J Med Chem, 2018).

Structures are written as SMILES. ≈ marks a conversion by molar mass, not a printed value. Calls of active or inactive are those of the source. The rule behind the calls is not given here.

Data set [1] concerns Pseudomonas aeruginosa. Kind of data set: Antibacterial activity against Pseudomonas aeruginosa at 5 to 100 ug after 18 hrs by agar disk-diffusion method. It counts as functional, organism-based. The gist of the method: (§1)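 Agar disk diffusion per CLSI: compound loaded on sterile 6 mm paper disks, dried, placed on Mueller Hinton agar lawned with bacteria at McFarland 0.5; cefotaxime positive and DMSO solvent controls; 37 °C for 18 h; zone of inhibition diameter measured to nearest whole mm.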

Data set [2] has as its system Escherichia coli. As to the kind of experiment: Antibacterial activity against Escherichia coli ATCC 25922 at 5 to 100 ug after 18 hrs by agar disk-diffusion method. The data set is classed as functional, organism-based. The gist of the method: as §1
In data set [3] the test system is HEK293. Kind of data set: Cytotoxicity against HEK293 cells assessed as decrease in cell viability at 1 to 200 uM after 24 hrs by Alamar Blue assay. The note with it: human, hek293, 24 h. It counts as cell-based. The gist of the method:
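HEK293 cells in DMEM HG, 10% FBS, 1% pen-strep, 37 °C 5% CO2, passage under 30, used at 80% confluency; seeded 1×10^4/well, after 24 h washed and treated 24 h with 1–200 µM in complete medium; alamar blue (0.15 mg/mL) added for 4 h, absorbance 570 and 600 nm; viability relative to untreated cells as 100%.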

For data set [4], the system named is Staphylococcus aureus. Kind of data set: Antibacterial activity against Staphylococcus aureus ATCC 29213 at 5 to 100 ug after 18 hrs by agar disk-diffusion method. The data set is classed as functional, organism-based. The gist of the method: as §1
For data set [5], the system named is Staphylococcus aureus. As to the kind of experiment: Antibacterial activity against Staphylococcus aureus ATCC 29213 at 30 ug after 18 hrs by agar disk-diffusion method. The data set is classed as functional. The gist of the method: as §1
For data set [6], the system named is Staphylococcus aureus. As to the kind of experiment: Antibacterial activity against Staphylococcus aureus ATCC 29213 after 18 hrs by broth microdilution method. The data set is classed as functional, organism-based. The note with it: ATCC 29213, 18 h. The gist of the method: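 Broth microdilution per CLSI for water-insoluble agents: twofold serial dilutions made in DMSO at 100x final, diluted in Mueller Hinton broth to 1% final DMSO; 5x10^5 cfu/mL bacteria exposed 18 h at 37 °C with positive, growth and sterility controls. MIC = lowest concentration giving complete growth inhibition (turbidity and XTT reduction); IC50 from OD600 dose-response inflection point.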

Data set [7] has as its system Staphylococcus aureus. As to the kind of experiment: Antibiofilm activity against Staphylococcus aureus ATCC 29213 at 128 ug/ml after 18 hrs by XTT-menadione assay relative to control. It counts as functional. The gist of the method:
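Biofilms grown 24 h at 37 °C from suspension at OD600 0.1 in tryptic soy broth with 1% glucose, washed twice with saline, exposed 18 h at 37 °C to twofold serial dilutions; growth and sterility controls. Read by XTT (0.5 mg/mL)–menadione (10 µM) in MHB, 1 h dark at 37 °C, absorbance 450 nm; MBIC50 and MBIC100 = 50% and 100% inhibition.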

With `CCCCCCCCCCCCCCCC(=O)NCCNCCN`, the result in data set [1] and in data set [2] was inactive.

With `C[C@H](CCC(=O)NCCN(CCNC(=O)CC[C@@H](C)[C@H]1CC[C@H]2[C@@H]3CC[C@@H]4C[C@H](O)CC[C@]4(C)[C@H]3C[C@H](O)[C@]12C)CCNC(=O)CC[C@@H](C)[C@H]1CC[C@H]2[C@@H]3CC[C@@H]4C[C@H](O)CC[C@]4(C)[C@H]3C[C@H](O)[C@]12C)[C@H]1CC[C@H]2[C@@H]3CC[C@@H]4C[C@H](O)CC[C@]4(C)[C@H]3C[C@H](O)[C@]12C`, the Activity result in data set [3] was “Non-Toxic”. Further, the result in data set [4], in data set [1] and in data set [2] was inactive.

As for `C[C@H](CCC(=O)N1CCCN(C(=O)CC[C@@H](C)[C@H]2CC[C@H]3[C@@H]4[C@H](O)C[C@@H]5C[C@H](O)CC[C@]5(C)[C@H]4C[C@H](O)[C@]23C)CCN(C(=O)CC[C@@H](C)[C@H]2CC[C@H]3[C@@H]4[C@H](O)C[C@@H]5C[C@H](O)CC[C@]5(C)[C@H]4C[C@H](O)[C@]23C)CCCN(C(=O)CC[C@@H](C)[C@H]2CC[C@H]3[C@@H]4[C@H](O)C[C@@H]5C[C@H](O)CC[C@]5(C)[C@H]4C[C@H](O)[C@]23C)CC1)[C@H]1CC[C@H]2[C@@H]3[C@H](O)C[C@@H]4C[C@H](O)CC[C@]4(C)[C@H]3C[C@H](O)[C@]12C`, the Activity result in data set [3] was “Non-Toxic”. The outcome in data set [4], in data set [1] and in data set [2] was inactive.

As to `C[C@H](CCC(=O)NCCNCCNCCNC(=O)CC[C@@H](C)[C@H]1CC[C@H]2[C@@H]3[C@H](O)C[C@@H]4C[C@H](O)CC[C@]4(C)[C@H]3C[C@H](O)[C@]12C)[C@H]1CC[C@H]2[C@@H]3[C@H](O)C[C@@H]4C[C@H](O)CC[C@]4(C)[C@H]3C[C@H](O)[C@]12C`, the zone of inhibition at 30 µg/disc in data set [5] (ATCC 29213, 18 h, read-out: DIZ) is 11 mm. In addition, the result in data set [1] and in data set [2] was inactive. Also, the IC50 in data set [6] is 12.1 µg/mL (≈ 13 µM). Besides, in data set [6], the MIC stood at 16 µg/mL (≈ 17.3 µM).

On to `CCCCCCCCCCCCCCCC(=O)N(CCNC(=O)CC[C@@H](C)[C@H]1CC[C@H]2[C@@H]3[C@H](O)C[C@@H]4C[C@H](O)CC[C@]4(C)[C@H]3C[C@H](O)[C@]12C)CCNC(=O)CC[C@@H](C)[C@H]1CC[C@H]2[C@@H]3[C@H](O)C[C@@H]4C[C@H](O)CC[C@]4(C)[C@H]3C[C@H](O)[C@]12C`, for which the result in data set [4], in data set [1] and in data set [2] was inactive.

As to `C[C@H](CCC(=O)NCCNC(=O)CC[C@@H](C)[C@H]1CC[C@H]2[C@@H]3CC[C@@H]4C[C@H](O)CC[C@]4(C)[C@H]3C[C@H](O)[C@]12C)[C@H]1CC[C@H]2[C@@H]3CC[C@@H]4C[C@H](O)CC[C@]4(C)[C@H]3C[C@H](O)[C@]12C`, the Activity result in data set [3] is on record as “Non-Toxic”. Moreover, the result in data set [5], in data set [1] and in data set [2] was inactive.

Take `NCC[C@H](O)C(=O)N[C@@H]1C[C@H](N)[C@@H](O[C@H]2O[C@H](CN)[C@@H](O)[C@H](O)[C@H]2O)[C@H](O)[C@H]1O[C@H]1O[C@H](CO)[C@@H](O)[C@H](N)[C@H]1O` [AMIKACIN]: in data set [7], the Activity was <50%.

Consider `CCCCCCCCCCCCCCCC(=O)NCCN(CCNC(=O)OC(C)(C)C)C(=O)OC(C)(C)C`, for which the outcome in data set [1] and in data set [2] was inactive.

On to `CO/N=C(\C(=O)N[C@@H]1C(=O)N2C(C(=O)O)=C(COC(C)=O)CS[C@H]12)c1csc(N)n1` [CEFOTAXIME], for which the Activity in data set [7] was <50%.

With `C[C@H](CCC(=O)NCCNCCNC(=O)CC[C@@H](C)[C@H]1CC[C@H]2[C@@H]3CC[C@@H]4C[C@H](O)CC[C@]4(C)[C@H]3C[C@H](O)[C@]12C)[C@H]1CC[C@H]2[C@@H]3CC[C@@H]4C[C@H](O)CC[C@]4(C)[C@H]3C[C@H](O)[C@]12C`, the result in data set [5], in data set [1] and in data set [2] was inactive.

In the case of `O=C(O)c1cn(C2CC2)c2cc(N3CCNCC3)c(F)cc2c1=O` [CIPROFLOXACIN], the Activity in data set [7] is <50%.

As to `CCCCCCCCCCCCCCCC(=O)NCCNCCNC(=O)CC[C@@H](C)[C@H]1CC[C@H]2[C@@H]3[C@H](O)C[C@@H]4C[C@H](O)CC[C@]4(C)[C@H]3C[C@H](O)[C@]12C`, the outcome in data set [4], in data set [1] and in data set [2] was inactive.

Regarding `C[C@H](CCC(=O)NCCCCCNC(=O)CC[C@@H](C)[C@H]1CC[C@H]2[C@@H]3[C@H](O)C[C@@H]4C[C@H](O)CC[C@]4(C)[C@H]3C[C@H](O)[C@]12C)[C@H]1CC[C@H]2[C@@H]3[C@H](O)C[C@@H]4C[C@H](O)CC[C@]4(C)[C@H]3C[C@H](O)[C@]12C`, the result in data set [4], in data set [1] and in data set [2] was inactive.

Consider `C[C@H](CCC(=O)NCCN(CCNC(=O)CC[C@@H](C)[C@H]1CC[C@H]2[C@@H]3[C@H](O)C[C@@H]4C[C@H](O)CC[C@]4(C)[C@H]3C[C@H](O)[C@]12C)CCNC(=O)CC[C@@H](C)[C@H]1CC[C@H]2[C@@H]3[C@H](O)C[C@@H]4C[C@H](O)CC[C@]4(C)[C@H]3C[C@H](O)[C@]12C)[C@H]1CC[C@H]2[C@@H]3[C@H](O)C[C@@H]4C[C@H](O)CC[C@]4(C)[C@H]3C[C@H](O)[C@]12C`, for which the Activity entry in data set [3] is “Non-Toxic”. The outcome in data set [4], in data set [1] and in data set [2] was inactive.

Regarding `C[C@H](CCC(=O)NCCNC(=O)CC[C@@H](C)[C@H]1CC[C@H]2[C@@H]3[C@H](O)C[C@@H]4C[C@H](O)CC[C@]4(C)[C@H]3C[C@H](O)[C@]12C)[C@H]1CC[C@H]2[C@@H]3[C@H](O)C[C@@H]4C[C@H](O)CC[C@]4(C)[C@H]3C[C@H](O)[C@]12C`, the Activity entry in data set [3] is recorded as “Non-Toxic”. Moreover, the result in data set [5], in data set [1] and in data set [2] was inactive.

For the compound `C[C@H](CCC(=O)NCCN(CCN(CCNC(=O)CC[C@@H](C)[C@H]1CC[C@H]2[C@@H]3[C@H](O)C[C@@H]4C[C@H](O)CC[C@]4(C)[C@H]3C[C@H](O)[C@]12C)C(=O)OC(C)(C)C)C(=O)OC(C)(C)C)[C@H]1CC[C@H]2[C@@H]3[C@H](O)C[C@@H]4C[C@H](O)CC[C@]4(C)[C@H]3C[C@H](O)[C@]12C`, the outcome in data set [4], in data set [1] and in data set [2] was inactive.

Turning to `CC(=O)N(CCNC(=O)CC[C@@H](C)[C@H]1CC[C@H]2[C@@H]3[C@H](O)C[C@@H]4C[C@H](O)CC[C@]4(C)[C@H]3C[C@H](O)[C@]12C)CCNC(=O)CC[C@@H](C)[C@H]1CC[C@H]2[C@@H]3[C@H](O)C[C@@H]4C[C@H](O)CC[C@]4(C)[C@H]3C[C@H](O)[C@]12C`, the outcome in data set [4], in data set [1] and in data set [2] was inactive.

As for `CC(C)(C)OC(=O)NCCN(CCN)C(=O)OC(C)(C)C`, the outcome in data set [1] and in data set [2] was inactive.

As to `C[C@H](CCC(=O)NCCCNC(=O)CC[C@@H](C)[C@H]1CC[C@H]2[C@@H]3CC[C@@H]4C[C@H](O)CC[C@]4(C)[C@H]3C[C@H](O)[C@]12C)[C@H]1CC[C@H]2[C@@H]3CC[C@@H]4C[C@H](O)CC[C@]4(C)[C@H]3C[C@H](O)[C@]12C`, the Activity entry in data set [3] is “Non-Toxic”. Also, the result in data set [5], in data set [1] and in data set [2] was inactive.

Take `C[C@H](CCC(=O)NCCCNC(=O)CC[C@@H](C)[C@H]1CC[C@H]2[C@@H]3[C@H](O)C[C@@H]4C[C@H](O)CC[C@]4(C)[C@H]3C[C@H](O)[C@]12C)[C@H]1CC[C@H]2[C@@H]3[C@H](O)C[C@@H]4C[C@H](O)CC[C@]4(C)[C@H]3C[C@H](O)[C@]12C`: the Activity entry in data set [3] is “Non-Toxic”. For the same compound, the result in data set [5], in data set [1] and in data set [2] was inactive.
